In one experiment the test system is OCI-AML-3. Kind of experiment: (§1) Anticancer activity against human OCI-AML3 cells expressing mutant NPM1 assessed as apoptosis for 48 hrs by annexin-V and TO-PRO3 staining based flow cytometry. The experiment is classed as functional, cell-based. The method in brief: (§2)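 OCI-AML3 cells (NPM1c+) in logarithmic growth, passaged 2–3 times weekly. Cells were exposed to the indicated compound concentrations for 48 hr, then stained with annexin V and TO-PRO 3. Percent apoptotic cells was read by flow cytometry. AP50 is the concentration at which 50% of cells undergo apoptosis.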
For orientation: Flow cytometry measures light scatter and fluorescence of single cells or particles in a stream.

Experiment [1] in a line: as §1. The experiment is classed as functional, cell-based. The following applies: OCI-AML-3, 48 h. The method in brief:
as §2

Active and inactive are the calls of the source. The rule behind the calls is not given here.

Turning to `Cc1c(C=C2C(=O)NC(=O)NC2=O)c2ccccc2n1Cc1ccc(Br)cc1`, the result in the experiment on OCI-AML-3 was inactive.

One may read the AC50 as the concentration at which the activity in the assay is half-maximal. As for `Cc1c(C=C2C(=O)NC(=S)NC2=O)c2ccccc2n1Cc1ccc(Br)cc1`, in the experiment with OCI-AML-3, the Activity entry was “Dose-dependent effect”. Besides, the AC50 in experiment [1] is 3.3 µM.

For `Cc1c(C=C2C(=O)NC(=O)NC2=O)c2ccccc2n1Cc1ccccc1`, the result in the experiment on OCI-AML-3 was inactive.

Take `COC(=O)c1ccc(Cn2c(C)c(C=C3C(=O)NC(=O)NC3=O)c3ccccc32)cc1`: the outcome in the experiment on OCI-AML-3 was inactive.

These data come from ChEMBL document CHEMBL3627695, “1-Benzyl-2-methyl-3-indolylmethylene barbituric acid derivatives: Anti-cancer agents that target nucleophosmin 1 (NPM1)” (Bioorg Med Chem, 2015).
